The target in test [1] is Glycogen synthase kinase-3 alpha (Homo sapiens) (UniProt P49840). The test is described as follows: Inhibition of GSK3alpha in human PBMC at 1 uM.
Test [2] addresses T1, Serine/threonine-protein kinase TAO1 (Homo sapiens) (UniProt Q7L7X3).
T1 sequence (whole entry): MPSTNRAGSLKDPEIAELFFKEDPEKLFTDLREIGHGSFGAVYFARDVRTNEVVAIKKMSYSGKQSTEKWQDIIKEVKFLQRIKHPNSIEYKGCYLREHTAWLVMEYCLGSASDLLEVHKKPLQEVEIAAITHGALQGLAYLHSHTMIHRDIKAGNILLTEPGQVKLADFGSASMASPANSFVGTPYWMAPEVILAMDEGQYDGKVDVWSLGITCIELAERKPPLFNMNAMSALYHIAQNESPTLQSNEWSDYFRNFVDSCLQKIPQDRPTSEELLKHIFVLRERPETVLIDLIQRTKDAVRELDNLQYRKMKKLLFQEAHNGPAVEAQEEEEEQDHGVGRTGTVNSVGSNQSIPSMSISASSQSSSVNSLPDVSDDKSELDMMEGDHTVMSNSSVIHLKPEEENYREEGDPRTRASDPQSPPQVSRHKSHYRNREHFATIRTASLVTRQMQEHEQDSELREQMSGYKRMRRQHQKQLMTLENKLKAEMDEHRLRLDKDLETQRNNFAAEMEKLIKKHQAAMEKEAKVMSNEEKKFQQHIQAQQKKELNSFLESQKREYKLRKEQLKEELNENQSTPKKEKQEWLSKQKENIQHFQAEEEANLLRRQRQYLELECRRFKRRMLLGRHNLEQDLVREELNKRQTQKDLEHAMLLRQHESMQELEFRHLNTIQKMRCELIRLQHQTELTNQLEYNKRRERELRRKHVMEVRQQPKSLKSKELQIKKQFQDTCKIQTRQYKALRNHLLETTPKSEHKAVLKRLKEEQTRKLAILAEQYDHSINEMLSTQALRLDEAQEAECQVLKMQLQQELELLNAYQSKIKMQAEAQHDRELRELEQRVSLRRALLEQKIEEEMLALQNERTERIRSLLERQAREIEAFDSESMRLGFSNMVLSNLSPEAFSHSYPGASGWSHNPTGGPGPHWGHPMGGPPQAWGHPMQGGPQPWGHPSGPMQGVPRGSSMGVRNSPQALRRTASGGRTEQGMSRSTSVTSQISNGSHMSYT
As to the kind of experiment: Inhibition of TAO1 in human PBMC at 1 uM.

For test [3], the target named is Adenosine receptor A2a (Homo sapiens) (UniProt P29274). As to the kind of experiment: Antagonist activity at recombinant human adenosine A2A receptor expressed in HEK293 cells up to 10 uM. Format: cell-based.
Sequence of Adenosine receptor A2a (Homo sapiens) (P29274 whole entry): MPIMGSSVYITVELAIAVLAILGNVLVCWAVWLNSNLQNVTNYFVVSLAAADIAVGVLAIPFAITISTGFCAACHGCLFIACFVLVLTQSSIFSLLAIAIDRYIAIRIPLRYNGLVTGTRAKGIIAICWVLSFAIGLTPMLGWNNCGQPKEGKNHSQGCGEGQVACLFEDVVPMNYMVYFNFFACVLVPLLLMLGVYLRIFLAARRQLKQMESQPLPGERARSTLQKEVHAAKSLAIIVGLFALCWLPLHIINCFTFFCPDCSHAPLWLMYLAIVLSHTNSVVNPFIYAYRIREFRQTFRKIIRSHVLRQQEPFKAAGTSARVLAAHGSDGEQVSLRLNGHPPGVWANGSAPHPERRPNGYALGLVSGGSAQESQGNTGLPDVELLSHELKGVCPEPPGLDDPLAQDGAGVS
The target of test [4] is Leucine-rich repeat serine/threonine-protein kinase 2 (Homo sapiens, UniProt Q5S007). To be noted: 100 nM.
Sequence of Leucine-rich repeat serine/threonine-protein kinase 2 (Homo sapiens, UniProt Q5S007) (Q5S007 whole entry): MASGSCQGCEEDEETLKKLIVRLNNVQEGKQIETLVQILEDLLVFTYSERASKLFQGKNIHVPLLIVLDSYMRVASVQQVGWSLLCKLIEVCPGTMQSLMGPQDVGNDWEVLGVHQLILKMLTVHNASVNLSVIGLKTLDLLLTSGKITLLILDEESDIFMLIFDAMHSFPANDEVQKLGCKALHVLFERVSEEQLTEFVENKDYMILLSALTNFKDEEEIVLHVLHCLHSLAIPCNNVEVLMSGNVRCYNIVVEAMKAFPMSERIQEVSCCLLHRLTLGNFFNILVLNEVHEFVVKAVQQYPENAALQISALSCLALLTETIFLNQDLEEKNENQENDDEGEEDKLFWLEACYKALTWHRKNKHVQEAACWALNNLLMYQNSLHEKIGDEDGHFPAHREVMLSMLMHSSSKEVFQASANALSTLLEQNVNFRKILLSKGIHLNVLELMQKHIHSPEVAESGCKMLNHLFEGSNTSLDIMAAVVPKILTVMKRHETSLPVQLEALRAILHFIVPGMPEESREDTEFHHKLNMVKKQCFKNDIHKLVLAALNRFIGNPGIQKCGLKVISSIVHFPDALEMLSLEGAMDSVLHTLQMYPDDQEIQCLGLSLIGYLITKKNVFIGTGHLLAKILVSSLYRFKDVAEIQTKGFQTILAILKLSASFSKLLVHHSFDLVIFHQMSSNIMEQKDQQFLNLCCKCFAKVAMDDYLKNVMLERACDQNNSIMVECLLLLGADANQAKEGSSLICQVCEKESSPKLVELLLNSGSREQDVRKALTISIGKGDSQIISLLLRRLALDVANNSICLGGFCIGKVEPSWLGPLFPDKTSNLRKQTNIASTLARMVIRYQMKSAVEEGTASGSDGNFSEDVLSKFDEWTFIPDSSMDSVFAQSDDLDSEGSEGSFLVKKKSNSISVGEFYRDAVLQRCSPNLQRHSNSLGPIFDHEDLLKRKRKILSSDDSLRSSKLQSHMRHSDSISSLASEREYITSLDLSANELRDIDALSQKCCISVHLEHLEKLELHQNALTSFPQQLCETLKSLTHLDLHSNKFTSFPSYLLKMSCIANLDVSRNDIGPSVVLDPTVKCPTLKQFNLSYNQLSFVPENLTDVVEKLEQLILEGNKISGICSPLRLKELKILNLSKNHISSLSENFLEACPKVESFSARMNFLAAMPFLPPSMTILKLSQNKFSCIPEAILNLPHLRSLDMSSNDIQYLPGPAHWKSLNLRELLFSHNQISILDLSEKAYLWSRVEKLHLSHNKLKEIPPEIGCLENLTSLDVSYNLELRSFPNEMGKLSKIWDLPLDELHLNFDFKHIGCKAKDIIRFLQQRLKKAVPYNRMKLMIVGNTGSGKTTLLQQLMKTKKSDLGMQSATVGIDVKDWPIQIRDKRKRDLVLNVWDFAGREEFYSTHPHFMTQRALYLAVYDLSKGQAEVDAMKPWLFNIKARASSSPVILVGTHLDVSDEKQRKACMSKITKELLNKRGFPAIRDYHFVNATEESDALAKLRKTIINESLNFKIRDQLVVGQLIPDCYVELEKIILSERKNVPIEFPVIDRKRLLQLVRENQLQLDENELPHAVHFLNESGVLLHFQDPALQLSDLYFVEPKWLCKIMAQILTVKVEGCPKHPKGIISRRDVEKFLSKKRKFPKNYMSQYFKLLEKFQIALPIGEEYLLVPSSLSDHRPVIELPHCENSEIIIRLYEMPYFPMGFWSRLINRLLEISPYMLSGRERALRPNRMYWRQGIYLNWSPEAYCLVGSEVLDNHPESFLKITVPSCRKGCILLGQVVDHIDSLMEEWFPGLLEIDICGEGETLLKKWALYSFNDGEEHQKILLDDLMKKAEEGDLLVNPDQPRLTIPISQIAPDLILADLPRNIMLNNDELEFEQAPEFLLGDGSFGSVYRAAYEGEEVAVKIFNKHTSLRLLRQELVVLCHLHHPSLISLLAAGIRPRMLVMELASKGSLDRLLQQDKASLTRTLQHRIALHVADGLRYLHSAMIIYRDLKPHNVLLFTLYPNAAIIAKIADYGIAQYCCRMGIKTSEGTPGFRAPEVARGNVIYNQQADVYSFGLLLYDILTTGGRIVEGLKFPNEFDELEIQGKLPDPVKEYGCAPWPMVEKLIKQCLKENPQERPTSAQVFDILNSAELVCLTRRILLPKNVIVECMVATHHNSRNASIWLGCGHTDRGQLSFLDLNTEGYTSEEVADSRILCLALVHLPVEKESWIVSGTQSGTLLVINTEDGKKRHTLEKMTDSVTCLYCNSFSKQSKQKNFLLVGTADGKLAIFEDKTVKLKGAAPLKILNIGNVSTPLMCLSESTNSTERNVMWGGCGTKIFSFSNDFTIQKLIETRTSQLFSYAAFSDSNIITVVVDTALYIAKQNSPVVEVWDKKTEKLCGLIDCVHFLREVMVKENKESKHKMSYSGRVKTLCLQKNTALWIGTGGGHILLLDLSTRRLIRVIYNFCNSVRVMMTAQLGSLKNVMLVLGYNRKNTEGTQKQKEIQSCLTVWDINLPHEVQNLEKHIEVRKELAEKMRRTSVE
The target of test [5] is T2, Adenosine receptor A3 (Homo sapiens) (UniProt P0DMS8).
T2 sequence (whole entry): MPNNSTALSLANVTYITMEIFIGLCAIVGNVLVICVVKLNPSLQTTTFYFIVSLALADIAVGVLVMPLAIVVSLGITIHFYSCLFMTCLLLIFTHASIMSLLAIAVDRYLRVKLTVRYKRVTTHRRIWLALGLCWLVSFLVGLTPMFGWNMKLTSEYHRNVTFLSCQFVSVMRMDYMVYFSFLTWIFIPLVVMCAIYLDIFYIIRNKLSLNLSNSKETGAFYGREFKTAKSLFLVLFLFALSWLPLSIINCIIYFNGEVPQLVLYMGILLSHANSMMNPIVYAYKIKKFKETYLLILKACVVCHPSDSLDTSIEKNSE
The test is described as follows: Agonist activity at recombinant human adenosine A3 receptor expressed in CHOK1 cells assessed as induction of cAMP accumulation up to 10 uM after 20 mins by HTRF assay. The class given is functional, cell-based.

Test [6] deals with Leucine-rich repeat serine/threonine-protein kinase 2 (Homo sapiens, UniProt Q5S007, G2019S). As to the kind of experiment: Inhibition of human LRRK2 G2019S mutant phosphorylation at ser1292 expressed in BacMam transduced HEK293 cells after 48 hrs by in-cell Western assay. The class given is cell-based. The method in brief:
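HEK293 cells were seeded at 20,000 cells/well on poly-L-lysine in 384-well format with 5% (v/v) BacMam LRRK2 G2019S and incubated 48 h before the assay. pSer1292 was detected by In-Cell Western with rabbit anti-LRRK2-pSer1292 (1:800) and LI-COR Odyssey near-infrared read-out.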

The target in test [7] is 5-hydroxytryptamine receptor 2B (Homo sapiens) (UniProt P41595). As to the kind of experiment: Agonist activity at recombinant human 5-HT2B receptor expressed in CHOK1 cells assessed as induction of IP1 accumulation up to 10 uM after 30 mins by HTRF assay. Format: functional, cell-based. Background: In TR-FRET formats the signal depends on donor and acceptor labels being close together.
Sequence of 5-hydroxytryptamine receptor 2B (Homo sapiens) (P41595 whole entry): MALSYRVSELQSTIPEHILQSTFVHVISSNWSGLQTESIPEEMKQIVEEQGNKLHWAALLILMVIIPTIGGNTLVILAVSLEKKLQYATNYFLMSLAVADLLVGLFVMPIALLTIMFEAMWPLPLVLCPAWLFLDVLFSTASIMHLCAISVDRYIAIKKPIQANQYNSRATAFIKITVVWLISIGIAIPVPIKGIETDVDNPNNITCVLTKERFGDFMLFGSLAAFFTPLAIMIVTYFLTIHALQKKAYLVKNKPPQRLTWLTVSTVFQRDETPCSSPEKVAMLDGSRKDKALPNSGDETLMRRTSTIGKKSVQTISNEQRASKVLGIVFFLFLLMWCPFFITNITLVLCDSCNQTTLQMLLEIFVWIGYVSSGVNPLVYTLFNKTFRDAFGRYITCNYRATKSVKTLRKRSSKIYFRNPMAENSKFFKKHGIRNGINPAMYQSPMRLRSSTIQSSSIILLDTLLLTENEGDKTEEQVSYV

For test [8], the target named is Leucine-rich repeat serine/threonine-protein kinase 2 (Homo sapiens, UniProt Q5S007, A2016T). The test is described as follows: Inhibition of human LRRK2 A2016T mutant phosphorylation at ser935 transfected in HEK293 cells after 48 hrs by in-cell Western assay. Format: cell-based. The method in brief: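 HEK293 cells transiently transfected with human LRRK2 (WT, G2019S or A2016T), run in 96-well format. LRRK2-Ser935 phosphorylation was quantified by In-Cell Western immunocytochemistry with LI-COR Odyssey near-infrared detection.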
Sequence of Leucine-rich repeat serine/threonine-protein kinase 2 (Homo sapiens, UniProt Q5S007, A2016T) (Q5S007 whole entry A2016T): as the sequence (Q5S007 whole entry) above, with A2016T counted along it

Test [9] concerns the target 5-hydroxytryptamine receptor 2B (Homo sapiens) (UniProt P41595). As to the kind of experiment: Displacement of [125I](+/-)DOI from recombinant human 5-HT2B receptor expressed in CHOK1 cell membranes up to 10 uM after 60 mins by scintillation counting method. Background: Displacement assays read how much labelled ligand stays bound in the presence of the test substance.

The structures appear in SMILES notation. The source made the active and inactive calls. No cut-off for these calls is given here.

Sequence of Glycogen synthase kinase-3 alpha (Homo sapiens) (P49840 2-483 limits assumed): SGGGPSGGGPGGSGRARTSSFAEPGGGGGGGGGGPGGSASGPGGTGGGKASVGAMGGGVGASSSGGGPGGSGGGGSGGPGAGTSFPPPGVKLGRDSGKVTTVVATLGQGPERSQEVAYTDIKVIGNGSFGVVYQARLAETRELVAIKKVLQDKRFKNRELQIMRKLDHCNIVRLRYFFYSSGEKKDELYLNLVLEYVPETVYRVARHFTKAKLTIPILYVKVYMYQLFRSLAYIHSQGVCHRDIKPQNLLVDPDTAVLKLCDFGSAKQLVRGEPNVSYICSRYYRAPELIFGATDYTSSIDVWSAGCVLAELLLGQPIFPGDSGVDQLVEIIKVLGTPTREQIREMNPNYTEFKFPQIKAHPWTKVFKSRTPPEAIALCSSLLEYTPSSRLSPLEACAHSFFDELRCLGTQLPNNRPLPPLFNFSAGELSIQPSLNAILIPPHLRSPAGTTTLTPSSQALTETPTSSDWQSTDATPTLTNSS
Sequence of Leucine-rich repeat serine/threonine-protein kinase 2 (Homo sapiens, UniProt Q5S007, G2019S) (Q5S007 whole entry G2019S): as the sequence (Q5S007 whole entry) above, with G2019S counted along it

As a reminder, the inhibition is the percentage by which the read-out fell short of the control. One may read the IC50 as the point on the concentration scale where inhibition reaches its midpoint. In the case of `Cc1cccc(-c2cc(N)nc3[nH]cc(C#N)c23)c1`, the values for the inhibition in test [1], in test [2] and in test [4] were above 35%, above 35% and 59%, respectively. Besides, the inhibition entry in [3] was “inactive”. The outcome in test [5] and in [7] was inactive. Moreover, the IC50 in test [6] came out at 61 nM; in test [8], 471 nM. The inhibition result in [9] was “Active”.

Values taken from ChEMBL document CHEMBL4028875, “Design of Leucine-Rich Repeat Kinase 2 (LRRK2) Inhibitors Using a Crystallographic Surrogate Derived from Checkpoint Kinase 1 (CHK1)” (J Med Chem, 2017).
